Measurements from ChEMBL document CHEMBL1152814, “Novel cyano- and amidinobenzothiazole derivatives: synthesis, antitumor evaluation, and X-ray and quantitative structure-activity relationship (QSAR) analysis” (J Med Chem, 2009).
Activity calls are given as the source filed them. The rule behind the calls is not given here.

What was measured:
MCF7 = assay: Antiproliferative activity against human MCF7 cells after 72 hrs by MTT assay; assay type: functional, cell-based; details: MCF7, 72 h
Outline: (§1)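 Monolayers in DMEM with 10% FBS, 2 mM L-glutamine, penicillin/streptomycin, 37 °C, 5% CO2. Seeded at 3 × 10³ to 6 × 10³ cells/well on day 0. Agents added the next day in five 10-fold dilutions (10^-8–10^-4 mol/L), with a DMSO solvent control (max 0.25%). MTT read at 570 nm after 72 h. Quadruplicate points, three experiments. IC50 is the concentration giving 50% growth inhibition.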

NCI-H460 [1] = assay: Cell cycle arrest in human H460 cells assessed as reduction of percentage of cells in S phase at 5 to 50 uM after 24 hrs using propidium iodide staining by FACS; assay type: functional, cell-based
Outline: (§2)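 H 460 cells seeded at 2 × 10⁵/well and treated after overnight incubation with 5, 10 or 50 µM for 24 or 48 h. Attached and floating cells were pooled, fixed in 70% ethanol, treated with 0.2 µg/µL RNase A (37 °C, 15 min) and stained with 50 µg/mL propidium iodide. Flow cytometry counted 20000 events, in duplicate across two independent experiments.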

NCI-H460 [2] = assay: Induction of apoptosis in human H460 cells assessed as early apoptotic cells at 5 uM after 48 hrs using annexin V staining by FACS; assay type: functional
Outline: (§3)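 H 460 cells seeded at 2 × 10⁵/well and exposed for 48 h (5, 10 or 50 µM) against a vehicle control. Floating and attached cells were pooled and washed in binding buffer (10 mM HEPES, 140 mM NaCl, 2.5 mM CaCl2, pH 7.4). They were stained 20 min with annexin V Alexa Fluor 488 and 1 µg/mL 7-AAD, then read by flow cytometry. Quadrants: viable, early apoptotic, late apoptotic.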

NCI-H460 [3] = assay: Induction of apoptosis in human H460 cells assessed as late apoptotic cells at 5 uM after 48 hrs using annexin V staining by FACS; assay type: functional; outline: as §3
NCI-H460 [4] = assay: Cell cycle arrest in human H460 cells assessed as increase in percentage of cells in sub-G1 phase at 5 to 50 uM after 48 hrs using propidium iodide staining by FACS; assay type: functional, cell-based; outline: as §2
[5] = Antiproliferative activity against human WI38 cells after 72 hrs by MTT assay; assay type: cell-based; details: WI-38, 72 h; outline: as §1
MIA PaCa-2 = assay: Antiproliferative activity against human MIAPaCa2 cells after 72 hrs by MTT assay; assay type: functional, cell-based; details: MIA PaCa-2, 72 h; outline: as §1
NCI-H460 [6] = assay: Induction of apoptosis in human H460 cells assessed as early apoptotic cells after 48 hrs using annexin V staining by FACS; assay type: functional, cell-based; outline: as §3
HeLa = assay: Antiproliferative activity against human HeLa cells after 72 hrs by MTT assay; assay type: functional, cell-based; outline: as §1
NCI-H460 [7] = assay: Induction of apoptosis in human H460 cells assessed as late apoptotic cells at 10 uM after 48 hrs using annexin V staining by FACS; assay type: functional; outline: as §3
NCI-H460 [8] = assay: Cell cycle arrest in human H460 cells assessed as reduction of percentage of cells in S phase at 5 to 50 uM after 48 hrs using propidium iodide staining by FACS; assay type: functional, cell-based; outline: as §2
NCI-H460 [9] = assay: Induction of apoptosis in human H460 cells assessed as complete cell death at 50 uM after 48 hrs; assay type: functional, cell-based
NCI-H460 [10] = assay: Antiproliferative activity against human H460 cells after 72 hrs by MTT assay; assay type: functional, cell-based; details: NCI-H460, 72 h; outline: as §1
SW-620 = assay: Antiproliferative activity against human SW620 cells after 72 hrs by MTT assay; assay type: functional, cell-based; details: SW-620, 72 h; outline: as §1
NCI-H460 [11] = assay: Induction of apoptosis in human H460 cells assessed as early apoptotic cells at 10 uM after 48 hrs using annexin V staining by FACS; assay type: functional; outline: as §3
NCI-H460 [12] = assay: Induction of apoptosis in human H460 cells assessed as viable cells at 10 uM after 48 hrs using annexin V staining by FACS; assay type: functional; details: NCI-H460, 48 h, read-out: Activity; outline: as §3
NCI-H460 [13] = assay: Induction of apoptosis in human H460 cells assessed as viable cells at 5 uM after 48 hrs using annexin V staining by FACS; assay type: functional; details: NCI-H460, 48 h, read-out: Activity; outline: as §3
NCI-H460 [14] = assay: Cell cycle arrest in human H460 cells assessed as increase in percentage of cells in sub-G1 phase at 5 to 50 uM after 24 hrs using propidium iodide staining by FACS; assay type: functional, cell-based; outline: as §2
NCI-H460 [15] = assay: Induction of apoptosis in human H460 cells assessed as late apoptotic cells after 48 hrs using annexin V staining by FACS; assay type: functional, cell-based; outline: as §3
NCI-H460 [16] = assay: Induction of apoptosis in human H460 cells assessed as viable cells after 48 hrs using annexin V staining by FACS; assay type: functional, cell-based; outline: as §3
NCI-H460 [17] = assay: Induction of apoptosis in human H460 cells at 50 uM after 24 hrs; assay type: functional
HEp-2 = assay: Antiproliferative activity against human Hep2 cells after 72 hrs by MTT assay; assay type: functional, cell-based; details: HEp-2, 72 h; outline: as §1
NCI-H460 [18] = assay: Cell cycle arrest in human H460 cells assessed as induction of G1 phase delay at 50 uM after 48 hrs using propidium iodide staining by FACS; assay type: functional, cell-based; outline: as §2
NCI-H460 [19] = assay: Cell cycle arrest in human H460 cells assessed as induction of G1 phase delay at 50 uM after 24 hrs using propidium iodide staining by FACS; assay type: functional, cell-based; outline: as §2
NCI-H460 [20] = assay: Induction of apoptosis in human H460 cells assessed as early apoptotic cells at 50 uM after 48 hrs using annexin V staining by FACS; assay type: functional; outline: as §3
NCI-H460 [21] = assay: Cell cycle arrest in human H460 cells assessed as reduction of percentage of cells in S phase at 50 uM after 48 hrs using propidium iodide staining by FACS; assay type: functional, cell-based; outline: as §2
NCI-H460 [22] = assay: Cell cycle arrest in human H460 cells assessed as induction of G2 phase delay at 50 uM after 48 hrs using propidium iodide staining by FACS; assay type: functional, cell-based; outline: as §2
NCI-H460 [23] = assay: Cell cycle arrest in human H460 cells assessed as reduction of percentage of cells in S phase at 50 uM after 24 hrs using propidium iodide staining by FACS; assay type: functional, cell-based; outline: as §2
NCI-H460 [24] = assay: Induction of apoptosis in human H460 cells assessed as late apoptotic cells at 50 uM after 48 hrs using annexin V staining by FACS; assay type: functional; outline: as §3
NCI-H460 [25] = assay: Induction of apoptosis in human H460 cells assessed as viable cells at 50 uM after 48 hrs using annexin V staining by FACS; assay type: functional; details: NCI-H460, 48 h, read-out: Activity; outline: as §3
NCI-H460 [26] = assay: Cell cycle arrest in human H460 cells assessed as increase in percentage of cells in G1 phase at 10 uM after 48 hrs using propidium iodide staining by FACS; assay type: functional, cell-based; outline: as §2
NCI-H460 [27] = assay: Cell cycle arrest in human H460 cells assessed as induction of G2 phase delay at 50 uM after 24 hrs using propidium iodide staining by FACS; assay type: functional, cell-based; outline: as §2
NCI-H460 [28] = assay: Cell cycle arrest in human H460 cells assessed as increase in percentage of cells in G1 phase at 10 uM after 24 hrs using propidium iodide staining by FACS; assay type: functional, cell-based; outline: as §2

Row | IC50 (MCF7) [µM] | IC50 (MIA PaCa-2) [µM] | IC50 (HeLa) [µM] | IC50 (NCI-H460 [10]) [µM] | IC50 (SW-620) [µM] | Compound | Activity (NCI-H460 [1]) | IC50 [5] [µM] | Activity (NCI-H460 [6]) | Activity (NCI-H460 [8]) | Activity (NCI-H460 [15]) | Activity (NCI-H460 [16]) | further results
1 | 3 | 3 | 4 | 3 | 9 | Cc1cccc(Nc2nc3ccc(C(=N)NC(C)C)cc3s2)n1.Cl.Cl | Active | 19 | Dose-dependent effect | Active | Dose-dependent effect | Dose-dependent effect | Activity (NCI-H460 [2]): 12.24%; Activity (NCI-H460 [3]): 3.37%; Activity (NCI-H460 [4]): Active; Activity (NCI-H460 [7]): 3.75%; Activity (NCI-H460 [9]): Active; Activity (NCI-H460 [11]): 16.43%; viability at 10 µM (NCI-H460 [12]): 77.7%; viability at 5 µM (NCI-H460 [13]): 83.1%; Activity (NCI-H460 [14]): Active; Activity (NCI-H460 [17]): 40%
2 | 2 | 3 | 5 | 2 | 5 | Cc1cccnc1Nc1nc2ccc(C(=N)NC(C)C)cc2s1 | – | 14 | – | – | – | – | –
3 | > 10 | 4 | 3 | – | 4 | Cc1ccnc(Nc2nc3ccc(C#N)cc3s2)c1 | – | ≥ 10 | – | – | – | – | IC50 (HEp-2): 7 µM
4 | 13 | 17 | 9 | 16 | 17 | CC(C)NC(=N)c1ccc(C(=O)Nc2nc3ccccc3s2)cc1 | – | 16 | – | – | – | – | –
5 | 1.7 | 1.8 | 1.4 | 1.6 | 1.7 | c1cnc(Nc2nc3ccc(C4=NCCN4)cc3s2)nc1 | – | 1.7 | – | – | – | – | –
6 | 8 | 14 | 12 | 15 | 12 | Cc1ccc(Nc2nc3ccc(C(=N)NC(C)C)cc3s2)nc1.Cl.Cl | Active | 31 | Dose-dependent effect | Active | Dose-dependent effect | Dose-dependent effect | Activity (NCI-H460 [18]): Active; Activity (NCI-H460 [19]): Active; Activity (NCI-H460 [20]): 13.58%; Activity (NCI-H460 [21]): Active; Activity (NCI-H460 [22]): Active; Activity (NCI-H460 [23]): Active; Activity (NCI-H460 [24]): 2.39%; viability at 50 µM (NCI-H460 [25]): 83.2%; Activity (NCI-H460 [26]): inactive; Activity (NCI-H460 [27]): Active; Activity (NCI-H460 [28]): inactive
7 | 13 | 11 | 7 | 5 | 15 | CC(C)NC(=N)c1ccc2nc(Nc3ncccn3)sc2c1 | – | 75 | – | – | – | – | –
8 | 2 | 2 | 2 | 2 | 1 | Cc1ccc(Nc2nc3ccc(C4=NCCN4)cc3s2)nc1.Cl.Cl | Active | 6 | Dose-dependent effect | Active | Dose-dependent effect | Dose-dependent effect | Activity (NCI-H460 [7]): 2.3%; Activity (NCI-H460 [11]): 6.98%; viability at 10 µM (NCI-H460 [12]): 89%
9 | 2 | 2 | 2 | 2 | 2 | Cc1cccc(Nc2nc3ccc(C4=NCCN4)cc3s2)n1.Cl.Cl | Active | 2 | Dose-dependent effect | Active | Dose-dependent effect | Dose-dependent effect | Activity (NCI-H460 [4]): Active; Activity (NCI-H460 [7]): 5.58%; Activity (NCI-H460 [11]): 24.05%; viability at 10 µM (NCI-H460 [12]): 67.7%; Activity (NCI-H460 [14]): Active
10 | 6 | 30 | 18 | 16 | 18 | CC(C)NC(=N)c1ccc(Nc2nc3ccc(C(=N)NC(C)C)cc3s2)cc1 | – | 92 | – | – | – | – | –
11 | > 10 | > 10 | > 10 | – | > 10 | N#Cc1ccc(Nc2nc3ccc(C#N)cc3s2)cc1 | – | > 10 | – | – | – | – | IC50 (HEp-2): > 10 µM
